# ChEMBL document CHEMBL1208663, “Synthesis of 2-substituted-N-[4-(1-methyl-4,5-diphenyl-1H-imidazole-2-yl)phenyl]acetamide derivatives and evaluation of their anticancer activity” (Eur J Med Chem, 2010)
# The source made the active and inactive calls. The calls are words filed in the database; no cut-off is given here.
# How the values were obtained:
# HT-29 [1] = assay: Cytotoxicity against human HT-29 cells at 0.64 ug/ml after 24 hrs by MTT assay; type: functional
# Procedure, shortened: (§1)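 HT-29 cells grown in McCoy's 5A with 10% FBS and penicillin/streptomycin at 37 °C, 5% CO2. Treated 24 h with 0.64, 1.6, 6.4, 16, 32 or 80 µg/mL (DMSO stock diluted in medium). MTT added, absorbance read at 540 nm. Viability taken relative to untreated control (100%); IC50 calculated. Four wells per concentration, three repeat experiments.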
# HT-29 [2] = assay: Cytotoxicity against human HT-29 cells at 1.6 ug/ml after 24 hrs by MTT assay; type: functional; procedure, shortened: as §1
# HT-29 [3] = assay: Cytotoxicity against human HT-29 cells at 6.4 ug/ml after 24 hrs by MTT assay; type: functional; procedure, shortened: as §1
# HT-29 [4] = assay: Cytotoxicity against human HT-29 cells at 16 ug/ml after 24 hrs by MTT assay; type: functional; procedure, shortened: as §1
# HT-29 [5] = assay: Cytotoxicity against human HT-29 cells at 32 ug/ml after 24 hrs by MTT assay; type: functional; procedure, shortened: as §1
# HT-29 [6] = assay: Cytotoxicity against human HT-29 cells at 80 ug/ml after 24 hrs by MTT assay; type: functional; procedure, shortened: as §1
# HT-29 [7] = assay: Cytotoxicity against human HT-29 cells after 24 hrs by MTT assay; type: functional, cell-based; settings: HT-29, 24 h; procedure, shortened: as §1
# MCF7 [8] = assay: Cytotoxicity against human MCF7 cells at 0.64 ug/ml after 24 hrs by MTT assay; type: functional
# Procedure, shortened: (§2)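 MCF-7 cells grown in DMEM with 1 mM pyruvate, 10 µg/mL insulin, 10% FBS and penicillin/streptomycin at 37 °C, 5% CO2. Exposed 24 h to 0.64–80 µg/mL (DMSO stocks diluted in medium). MTT added, A540 measured. Percent viability relative to untreated cells; IC50 derived. Three experiments with four wells per concentration.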
# MCF7 [9] = assay: Cytotoxicity against human MCF7 cells at 1.6 ug/ml after 24 hrs by MTT assay; type: functional; procedure, shortened: as §2
# MCF7 [10] = assay: Cytotoxicity against human MCF7 cells at 6.4 ug/ml after 24 hrs by MTT assay; type: functional; procedure, shortened: as §2
# MCF7 [11] = assay: Cytotoxicity against human MCF7 cells at 16 ug/ml after 24 hrs by MTT assay; type: functional; procedure, shortened: as §2
# MCF7 [12] = assay: Cytotoxicity against human MCF7 cells at 32 ug/ml after 24 hrs by MTT assay; type: functional; procedure, shortened: as §2
# MCF7 [13] = assay: Cytotoxicity against human MCF7 cells at 80 ug/ml after 24 hrs by MTT assay; type: functional; procedure, shortened: as §2
# MCF7 [14] = assay: Cytotoxicity against human MCF7 cells after 24 hrs by MTT assay; type: functional, cell-based; settings: MCF7, 24 h; procedure, shortened: as §2
# HT-29 [15] = assay: Inhibition of DNA synthesis in human HT-29 cells by BrdU incorporation assay; type: functional, cell-based; settings: TDE = time-dependent effect
# Procedure, shortened: (§3)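 HT-29 cells (McCoy's 5A, 10% FBS) seeded at 1 × 10^3 cells/mL. Exposed to three concentrations for 24 h and 48 h at 37 °C, with DMSO solvent control. BrdU label for 2 h, then fixation and anti-BrdU-POD for 90 min. Substrate colour read at 492 nm with blank subtracted. Triplicate wells, three experiments.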
# MCF7 [16] = assay: Inhibition of DNA synthesis in human MCF7 cells by BrdU incorporation assay; type: functional, cell-based; settings: TDE = time-dependent effect
# Procedure, shortened: (§4)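 MCF-7 cells (DMEM, pyruvate, insulin, 10% FBS) seeded at 1 × 10^3 cells/mL. Treated at three concentrations for 24 h or 48 h at 37 °C against DMSO control. Labelled with BrdU for 2 h, fixed, then anti-BrdU-POD for 90 min. Colorimetric substrate read at 492 nm after blank subtraction. Triplicate wells, repeated three times.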
# HT-29 [17] = assay: Inhibition of DNA synthesis in human HT-29 cells after 48 hrs by BrdU incorporation assay; type: functional, cell-based; procedure, shortened: as §3
# MCF7 [18] = assay: Inhibition of DNA synthesis in human MCF7 cells after 48 hrs by BrdU incorporation assay; type: functional, cell-based; procedure, shortened: as §4
# HT-29 [19] = assay: Induction of apoptosis in human HT-29 cells assessed as DNA fragmentation after 24 hrs by gel electrophoresis
Structure (SMILES),Activity (HT-29 [1]),Activity (HT-29 [2]),Activity (HT-29 [3]),Activity (HT-29 [4]),Activity (HT-29 [5]),Activity (HT-29 [6]),IC50 (HT-29 [7]),Activity (MCF7 [8]),Activity (MCF7 [9]),Activity (MCF7 [10]),Activity (MCF7 [11]),Activity (MCF7 [12]),Activity (MCF7 [13]),IC50 (MCF7 [14]),inhibition (HT-29 [15]),inhibition (MCF7 [16]),inhibition (HT-29 [17]),inhibition (MCF7 [18]),Activity (HT-29 [19])
Cn1c(-c2ccc(NC(=O)CSC3=NCCS3)cc2)nc(-c2ccccc2)c1-c1ccccc1,16.8%,30.4%,31%,43.3%,59.4%,75.2%,21 µg/mL,10.3%,16.2%,18.6%,41.8%,52.5%,70%,26.7 µg/mL,,,,,
Cn1cnnc1SCC(=O)Nc1ccc(-c2nc(-c3ccccc3)c(-c3ccccc3)n2C)cc1,32%,40.8%,43.1%,59.1%,86.1%,88%,10.7 µg/mL,33.1%,42.8%,59.2%,61.2%,89.2%,89.3%,3.2 µg/mL,tde,tde,Dose-dependent effect,Dose-dependent effect,Active
Cn1ccnc1SCC(=O)Nc1ccc(-c2nc(-c3ccccc3)c(-c3ccccc3)n2C)cc1,13.6%,23.8%,30.7%,36.5%,41.1%,69.4%,47.5 µg/mL,10.3%,17.5%,27.2%,32.4%,43.4%,64%,46.5 µg/mL,,,,,
Cc1nnc(SCC(=O)Nc2ccc(-c3nc(-c4ccccc4)c(-c4ccccc4)n3C)cc2)s1,34.8%,39.9%,73%,83.3%,87.1%,90.5%,2.7 µg/mL,35.1%,37.5%,67.8%,74.9%,83.4%,85.2%,3.2 µg/mL,tde,tde,Dose-dependent effect,Dose-dependent effect,Active
Cn1nnnc1SCC(=O)Nc1ccc(-c2nc(-c3ccccc3)c(-c3ccccc3)n2C)cc1,38%,49.8%,60.6%,72.5%,84%,89%,1.6 µg/mL,21.9%,34.3%,55.9%,63.7%,77.5%,77.7%,4.5 µg/mL,tde,tde,Dose-dependent effect,Dose-dependent effect,Active
Cn1c(-c2ccc(NC(=O)CSc3nc4ccccc4o3)cc2)nc(-c2ccccc2)c1-c1ccccc1,24.8%,41%,44.9%,56.2%,79.3%,81.5%,11 µg/mL,18.7%,27.4%,42.3%,56%,71.5%,76.3%,11.2 µg/mL,tde,tde,Dose-dependent effect,Dose-dependent effect,inactive
CN(C)CCN1CCN(CC(=O)Nc2ccc(-c3nc(-c4ccccc4)c(-c4ccccc4)n3C)cc2)CC1,3.1%,8%,12.2%,28.2%,29.8%,45.4%,> 80 µg/mL,1.2%,1.9%,11.1%,19.4%,25.8%,34.7%,> 80 µg/mL,,,,,
CN1CCN(CC(=O)Nc2ccc(-c3nc(-c4ccccc4)c(-c4ccccc4)n3C)cc2)CC1,18.8%,27.4%,28.8%,33.7%,49.1%,53.1%,35.5 µg/mL,1.1%,2.9%,28.6%,30.1%,46.2%,50.3%,76.5 µg/mL,,,,,
Cn1c(-c2ccc(NC(=O)CCl)cc2)nc(-c2ccccc2)c1-c1ccccc1,7.2%,14.4%,15.1%,23.7%,53.2%,76.1%,28.7 µg/mL,3.4%,4.3%,14.2%,15.2%,42.8%,70%,42.6 µg/mL,,,,,
Cn1c(-c2ccc(NC(=O)CN3CCN(Cc4ccc(Cl)cc4)CC3)cc2)nc(-c2ccccc2)c1-c1ccccc1,11.3%,16.4%,41.5%,52.9%,55.6%,60.7%,12 µg/mL,4.8%,11.8%,33.4%,46.2%,52.8%,52.9%,21 µg/mL,,,,,
Cn1c(-c2ccc(NC(=O)CN3CCN(c4ccccc4)CC3)cc2)nc(-c2ccccc2)c1-c1ccccc1,17.3%,26%,46.5%,55.4%,60.5%,63.7%,8.6 µg/mL,12.1%,21.3%,37.7%,59.6%,63.6%,72.5%,10.7 µg/mL,,,,,
CCN1CCN(CC(=O)Nc2ccc(-c3nc(-c4ccccc4)c(-c4ccccc4)n3C)cc2)CC1,7.4%,13.9%,17.2%,28.4%,38.8%,51.2%,75 µg/mL,4.7%,14.6%,16.4%,32.8%,38.6%,46.3%,> 80 µg/mL,,,,,
Cn1c(-c2ccc(NC(=O)CN3CCN(Cc4ccccc4)CC3)cc2)nc(-c2ccccc2)c1-c1ccccc1,15.5%,26%,26.8%,37%,40%,54.5%,65.5 µg/mL,7.2%,13.3%,23.8%,28.3%,33.6%,49.5%,> 80 µg/mL,,,,,
Cn1c(-c2ccc(NC(=O)CSc3nc4ccccc4s3)cc2)nc(-c2ccccc2)c1-c1ccccc1,9.8%,15.3%,36.8%,47.2%,66%,82.7%,18 µg/mL,0.9%,2.1%,27%,50.3%,59%,76.6%,15.8 µg/mL,,,,,
